Laboratory results published in ChEMBL document CHEMBL1139384, “First Cdc7 kinase inhibitors: pyrrolopyridinones as potent and orally active antitumor agents. 2. Lead discovery” (J Med Chem, 2009).

Columns and labels:
[1] = target: Fibroblast growth factor receptor 1 (Homo sapiens, UniProt P11362); test: Inhibition of FGFR1
[2] = target: Inhibitor of nuclear factor kappa-B kinase subunit epsilon (Homo sapiens, UniProt Q14164); test: Inhibition of IKKi
[3] = target: Serine/threonine-protein kinase NIM1 (Homo sapiens, UniProt Q8IY84); test: Inhibition of NIM1
Serine/threonine-protein kinase NIM1, sequence (Q8IY84 whole entry): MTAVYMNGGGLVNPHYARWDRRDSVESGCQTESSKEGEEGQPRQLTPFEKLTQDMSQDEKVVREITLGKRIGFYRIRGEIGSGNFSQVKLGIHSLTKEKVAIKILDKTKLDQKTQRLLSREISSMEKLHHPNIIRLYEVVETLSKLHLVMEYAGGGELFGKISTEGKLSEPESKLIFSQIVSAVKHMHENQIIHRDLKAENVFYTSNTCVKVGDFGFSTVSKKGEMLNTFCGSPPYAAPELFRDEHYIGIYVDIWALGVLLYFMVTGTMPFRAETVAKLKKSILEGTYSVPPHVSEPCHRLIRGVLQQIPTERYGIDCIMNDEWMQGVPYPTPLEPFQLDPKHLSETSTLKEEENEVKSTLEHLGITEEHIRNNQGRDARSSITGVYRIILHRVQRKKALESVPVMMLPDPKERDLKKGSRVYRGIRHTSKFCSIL

[4] = target: Serine/threonine-protein kinase PAK 4 (Homo sapiens, UniProt O96013); test: Inhibition of PAK4
Serine/threonine-protein kinase PAK 4, sequence (O96013 whole entry): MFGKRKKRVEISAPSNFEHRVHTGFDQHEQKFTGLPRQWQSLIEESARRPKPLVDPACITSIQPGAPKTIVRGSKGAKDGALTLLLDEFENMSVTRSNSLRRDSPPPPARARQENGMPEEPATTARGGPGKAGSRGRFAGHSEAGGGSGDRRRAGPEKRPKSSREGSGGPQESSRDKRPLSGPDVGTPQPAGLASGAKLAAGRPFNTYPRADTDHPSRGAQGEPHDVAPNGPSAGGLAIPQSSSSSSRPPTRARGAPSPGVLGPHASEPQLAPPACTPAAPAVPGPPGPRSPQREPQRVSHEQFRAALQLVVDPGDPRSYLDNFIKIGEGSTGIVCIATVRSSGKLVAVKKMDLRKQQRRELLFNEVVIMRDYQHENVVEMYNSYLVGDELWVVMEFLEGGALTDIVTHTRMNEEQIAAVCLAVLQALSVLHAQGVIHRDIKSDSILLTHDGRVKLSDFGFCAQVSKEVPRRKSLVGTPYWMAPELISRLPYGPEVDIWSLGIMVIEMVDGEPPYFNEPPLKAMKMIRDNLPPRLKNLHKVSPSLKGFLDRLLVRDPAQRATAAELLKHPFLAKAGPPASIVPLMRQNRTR

[5] = target: cAMP-dependent protein kinase catalytic subunit alpha (Homo sapiens, UniProt P17612); test: Inhibition of PKAalpha
[6] = target: Cyclin-dependent kinase 9 (Homo sapiens, UniProt P50750); test: Inhibition of CDK9
Cyclin-dependent kinase 9, sequence (P50750 whole entry): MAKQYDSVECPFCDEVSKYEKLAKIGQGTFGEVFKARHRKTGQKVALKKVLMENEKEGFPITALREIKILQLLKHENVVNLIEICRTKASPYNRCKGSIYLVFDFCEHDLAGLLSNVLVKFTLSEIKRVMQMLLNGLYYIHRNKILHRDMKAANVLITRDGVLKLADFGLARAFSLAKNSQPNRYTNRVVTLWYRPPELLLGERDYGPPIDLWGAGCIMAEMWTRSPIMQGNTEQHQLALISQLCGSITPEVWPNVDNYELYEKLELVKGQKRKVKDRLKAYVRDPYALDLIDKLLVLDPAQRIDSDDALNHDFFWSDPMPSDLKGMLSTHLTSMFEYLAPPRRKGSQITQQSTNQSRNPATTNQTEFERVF

[7] = Volume of distribution at steady state in nu/nu mouse at 10 mg/kg, iv administered as single dose; format: ADME, organism-based; parameters: dose 10 mg/kg, route intravenous; conditions: in vivo, read-out: Vdss
Method in brief: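 Overnight-fasted male Nu/Nu mice got a single 10 mg/kg dose in 5% dextrose, iv or po, three mice per route. Saphenous blood was drawn at 0.083 (iv) or 0.25 (po), 0.5, 1, 6 and 24 h. Plasma was assayed by LC/MS/MS and analysed noncompartmentally. Tmax is the observed peak time, Vss = CL·MRT, and F is the ratio of dose-normalized AUC∞ po/iv.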

[8] = Half life in nu/nu mouse at 10 mg/kg, iv administered as single dose; format: ADME, organism-based; parameters: dose 10 mg/kg, route intravenous; conditions: in vivo
Method in brief: (§1)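 Single iv or oral dose in 5% dextrose to overnight-fasted animals. Nu/Nu mice: males, 3 per route, saphenous bleeds to 24 h. Han-Wistar rats: males, 3 per route, jugular bleeds to 24 h. Beagle dogs: 2 per sex, iv and po crossover 2 weeks apart, jugular bleeds to 48 h. Plasma by LC/MS/MS; noncompartmental parameters, AUC by linear trapezoid with extrapolation.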

[9] = Cmax in nu/nu mouse at 10 mg/kg, po administered as single dose; format: ADME, organism-based; parameters: dose 10 mg/kg, route oral; conditions: in vivo; method in brief: as §1
[10] = Half life in nu/nu mouse at 10 mg/kg, po administered as single dose; format: ADME, organism-based; parameters: dose 10 mg/kg, route oral; conditions: in vivo; method in brief: as §1
Rattus norvegicus [11] = test: AUC (0 to infinity) in Wistar rat at 10 mg/kg, iv administered as single dose; format: ADME, organism-based, Plasma; parameters: time infinity, dose 10 mg/kg, route intravenous; conditions: in vivo; method in brief: as §1
[12] = Renal clearance in Wistar rat at 10 mg/kg, iv administered as single dose; format: ADME, organism-based, Kidney; parameters: dose 10 mg/kg, route intravenous; conditions: in vivo, read-out: CL_renal (converted)
Method in brief: (§2)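 Overnight-fasted male Han-Wistar rats got a single 10 mg/kg iv dose in 5% dextrose, three per leg. Jugular blood was drawn from 0.083 to 24 h. Urine was collected over 0–6 and 6–24 h. Plasma and urine were assayed by LC/MS/MS and analysed noncompartmentally. Vss = CL·MRT.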

[13] = Volume of distribution at steady state in Wistar rat at 10 mg/kg, iv administered as single dose; format: ADME, organism-based; parameters: dose 10 mg/kg, route intravenous; conditions: in vivo, read-out: Vdss; method in brief: as §2
MCF7 = test: Antiproliferative activity against human MCF7 cells after 72 hrs by luciferase based assay; format: functional, cell-based; conditions: MCF7, 72 h
OPM-2 = test: Antiproliferative activity against human OPM2 cells after 72 hrs by luciferase based assay; format: functional, cell-based; conditions: OPM-2, 72 h
Method in brief: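 Cells seeded at 2500–5000/well in complete medium (RPMI1640, McCoy's or DMEM with 10% FCS, by line); compound added after 24 h, 72 h at 37 °C, 5% CO2.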

NHDF = test: Antiproliferative activity against human NHDF cells after 72 hrs by luciferase based assay; format: cell-based
HeLa [14] = test: Inhibition of DNA synthesis in human HeLa cells at 3 uM assessed as bromodeoxyuridine incorporation; format: functional; parameters: scale not given: the % may be the effect or the level left
Method in brief: (§3)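 Logarithmically growing HeLa cells exposed to 3 µM for set times, labelled with 50 µM BrdU, fixed in 70% ethanol. DNA content by propidium iodide with RNase A, 30 min at 37 °C; BrdU by FITC anti-BrdU after 2N HCl denaturation; percent positive cells by FACS.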

HeLa [15] = test: Inhibition of DNA synthesis in human HeLa cells at 3 uM assessed as bromodeoxyuridine incorporation after 9 hrs; format: functional; parameters: scale not given: the % may be the effect or the level left; method in brief: as §3
HeLa [16] = test: Inhibition of DNA synthesis in human HeLa cells at 3 uM assessed as bromodeoxyuridine incorporation after 24 hrs; format: functional; parameters: scale not given: the % may be the effect or the level left; method in brief: as §3
HeLa [17] = test: Cell cycle arrest in human HeLa cells assessed as accumulation at G1/S phase at 3 uM by fluorescence activated cell sorting; format: functional, cell-based; method in brief: as §3
[18] = target: Cell division cycle 7-related protein kinase (Homo sapiens, UniProt O00311); test: Inhibition of human Cdc7 in human A2780 cells assessed as inhibition of Ser53 phosphorylation of Mcm2 protein after 4 hrs; format: cell-based
Cell division cycle 7-related protein kinase, sequence (O00311 whole entry, looked up): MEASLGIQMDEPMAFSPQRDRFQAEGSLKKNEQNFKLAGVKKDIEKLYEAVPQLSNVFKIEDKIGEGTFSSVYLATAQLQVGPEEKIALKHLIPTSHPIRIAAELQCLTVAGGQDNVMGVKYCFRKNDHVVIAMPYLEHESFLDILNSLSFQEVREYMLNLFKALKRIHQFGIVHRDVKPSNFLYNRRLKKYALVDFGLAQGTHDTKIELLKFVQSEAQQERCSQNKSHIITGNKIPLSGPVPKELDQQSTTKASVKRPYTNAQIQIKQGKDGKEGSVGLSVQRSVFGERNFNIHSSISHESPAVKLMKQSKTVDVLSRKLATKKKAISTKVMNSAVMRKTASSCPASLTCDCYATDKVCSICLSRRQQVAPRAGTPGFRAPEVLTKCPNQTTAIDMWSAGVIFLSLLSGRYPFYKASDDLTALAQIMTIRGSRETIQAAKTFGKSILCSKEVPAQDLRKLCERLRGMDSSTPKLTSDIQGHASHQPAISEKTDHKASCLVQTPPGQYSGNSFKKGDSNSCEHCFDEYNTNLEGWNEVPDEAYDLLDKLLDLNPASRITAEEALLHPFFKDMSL
Method in brief: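 A2780 cells exposed for 4 h to a range of concentrations, then lysed in 50 mmol/L Tris-HCl pH 6.8, 1% SDS, 1 mmol/L DTT and sonicated 10 s. 15 µg protein per lane ([…]) was taken for Western blot with phospho-specific antibodies to MCM2 Ser40 and Ser53.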

A2780 = test: Antitumor activity against human A2780 cells xenografted in CDI nu/nu mouse assessed as tumor growth inhibition at 60 mg/kg, po administered for 10 days; format: functional; conditions: A2780, 240 h, read-out: TGI
[19] = target: Protein kinase C beta type (Homo sapiens, UniProt P05771); test: Inhibition of PKCbeta
Protein kinase C beta type, sequence (P05771 whole entry): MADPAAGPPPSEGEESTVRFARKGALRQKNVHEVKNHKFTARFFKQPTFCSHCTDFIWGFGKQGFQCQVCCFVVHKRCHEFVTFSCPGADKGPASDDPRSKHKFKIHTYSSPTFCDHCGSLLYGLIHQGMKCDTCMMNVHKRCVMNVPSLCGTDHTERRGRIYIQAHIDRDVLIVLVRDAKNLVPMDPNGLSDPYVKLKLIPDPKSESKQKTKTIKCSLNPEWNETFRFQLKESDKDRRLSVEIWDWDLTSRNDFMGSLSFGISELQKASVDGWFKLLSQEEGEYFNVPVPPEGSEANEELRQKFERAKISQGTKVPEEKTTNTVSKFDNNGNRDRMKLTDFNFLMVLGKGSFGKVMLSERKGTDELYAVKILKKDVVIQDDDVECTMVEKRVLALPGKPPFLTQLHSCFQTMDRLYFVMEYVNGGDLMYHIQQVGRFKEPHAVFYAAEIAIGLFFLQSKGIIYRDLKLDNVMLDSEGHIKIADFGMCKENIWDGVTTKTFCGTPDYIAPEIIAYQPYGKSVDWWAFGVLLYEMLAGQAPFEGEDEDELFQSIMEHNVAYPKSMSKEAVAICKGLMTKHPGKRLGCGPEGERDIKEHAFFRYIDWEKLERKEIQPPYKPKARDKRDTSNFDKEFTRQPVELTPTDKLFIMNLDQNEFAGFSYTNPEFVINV

[20] = target: Serine/threonine-protein kinase Chk1 (Homo sapiens, UniProt O14757); test: Inhibition of CHK1
Serine/threonine-protein kinase Chk1, sequence (O14757 whole entry): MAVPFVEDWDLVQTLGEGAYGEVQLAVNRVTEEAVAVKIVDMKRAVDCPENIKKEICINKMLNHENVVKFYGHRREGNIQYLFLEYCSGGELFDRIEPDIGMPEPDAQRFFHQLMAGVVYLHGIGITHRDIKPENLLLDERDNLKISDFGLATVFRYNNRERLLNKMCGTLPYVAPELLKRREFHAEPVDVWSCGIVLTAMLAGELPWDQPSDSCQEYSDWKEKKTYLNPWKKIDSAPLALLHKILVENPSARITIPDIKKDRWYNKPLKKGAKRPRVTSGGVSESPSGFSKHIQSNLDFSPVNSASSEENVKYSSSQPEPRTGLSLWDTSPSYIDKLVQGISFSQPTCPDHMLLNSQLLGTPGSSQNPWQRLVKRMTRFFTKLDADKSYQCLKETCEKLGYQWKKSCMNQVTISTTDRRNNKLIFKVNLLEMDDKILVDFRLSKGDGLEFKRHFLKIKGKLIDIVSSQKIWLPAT

[21] = target: Serine/threonine-protein kinase PLK1 (Homo sapiens, UniProt P53350)
Serine/threonine-protein kinase PLK1, sequence (P53350 whole entry): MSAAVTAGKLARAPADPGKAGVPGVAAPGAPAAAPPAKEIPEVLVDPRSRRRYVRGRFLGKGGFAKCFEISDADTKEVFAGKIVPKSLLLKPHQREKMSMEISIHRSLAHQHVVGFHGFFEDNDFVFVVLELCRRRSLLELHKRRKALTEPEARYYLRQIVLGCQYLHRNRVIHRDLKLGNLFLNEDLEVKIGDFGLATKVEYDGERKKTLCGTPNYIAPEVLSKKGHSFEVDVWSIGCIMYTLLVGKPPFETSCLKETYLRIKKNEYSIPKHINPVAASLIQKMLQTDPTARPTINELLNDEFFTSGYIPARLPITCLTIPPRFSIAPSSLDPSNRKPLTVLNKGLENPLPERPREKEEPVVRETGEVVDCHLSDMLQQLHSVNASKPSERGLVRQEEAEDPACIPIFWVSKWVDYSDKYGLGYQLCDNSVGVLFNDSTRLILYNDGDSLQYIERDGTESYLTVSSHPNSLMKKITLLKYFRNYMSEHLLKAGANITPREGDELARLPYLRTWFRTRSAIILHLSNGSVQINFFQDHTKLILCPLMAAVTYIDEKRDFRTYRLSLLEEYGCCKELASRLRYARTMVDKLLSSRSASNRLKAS

[22] = Tmax in Wistar rat at 20 mg/kg, po administered as single dose; conditions: in vivo
Rattus norvegicus [23] = test: AUC (0 to infinity) in Wistar rat at 20 mg/kg, po administered as single dose; conditions: in vivo

Fibroblast growth factor receptor 1, sequence (P11362 whole entry): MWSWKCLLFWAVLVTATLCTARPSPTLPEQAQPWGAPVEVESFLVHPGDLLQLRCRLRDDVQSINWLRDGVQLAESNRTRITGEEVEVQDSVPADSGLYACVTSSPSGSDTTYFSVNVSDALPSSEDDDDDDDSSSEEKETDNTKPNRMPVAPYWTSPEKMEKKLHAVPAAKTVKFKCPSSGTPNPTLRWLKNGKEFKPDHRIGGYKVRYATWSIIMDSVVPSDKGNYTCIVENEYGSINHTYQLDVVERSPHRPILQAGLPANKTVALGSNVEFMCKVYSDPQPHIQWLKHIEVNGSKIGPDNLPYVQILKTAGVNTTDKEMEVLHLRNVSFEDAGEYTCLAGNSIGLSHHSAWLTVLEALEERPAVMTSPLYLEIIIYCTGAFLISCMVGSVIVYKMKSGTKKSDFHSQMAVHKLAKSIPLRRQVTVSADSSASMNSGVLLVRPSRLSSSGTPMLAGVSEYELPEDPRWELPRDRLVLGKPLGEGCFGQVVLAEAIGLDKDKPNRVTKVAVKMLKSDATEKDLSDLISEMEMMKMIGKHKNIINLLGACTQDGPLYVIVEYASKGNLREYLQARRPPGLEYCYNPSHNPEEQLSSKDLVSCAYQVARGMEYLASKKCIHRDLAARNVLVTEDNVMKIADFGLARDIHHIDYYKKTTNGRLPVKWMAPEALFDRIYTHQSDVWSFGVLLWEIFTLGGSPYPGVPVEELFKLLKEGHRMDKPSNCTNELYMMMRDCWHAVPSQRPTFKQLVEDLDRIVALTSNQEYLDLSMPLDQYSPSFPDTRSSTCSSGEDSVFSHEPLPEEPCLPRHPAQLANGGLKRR

Nc1nccc(-c2cc3c([nH]2)[C@@H](CCF)CNC3=O)n1
IC50 [1]: > 4 µM | IC50 [2]: > 4 µM | IC50 [3]: > 4 µM | IC50 [4]: > 4 µM | IC50 [5]: > 4 µM | IC50 [6]: 0.028 µM | Vd [7]: 2.6 L/kg | half-life [8]: 1 h | Cmax [9]: 2600 nM | half-life [10]: 1 h | AUC (Rattus norvegicus [11]): 19.9 µM·h | CL renal [12]: 18.3 mL/min/kg | Vd [13]: 2.1 L/kg | IC50 (MCF7): 1.1 µM | IC50 (OPM-2): 3.7 µM | IC50 (NHDF): 1.6 µM | Activity (HeLa [14]): 35% | Activity (HeLa [15]): 6% | Activity (HeLa [16]): 3% | Activity (HeLa [17]): Active | MED [18]: 0.6 µM | inhibition in vivo at 60 mg/kg (A2780): 68% | IC50 [19]: 1.15 µM | IC50 [20]: > 4 µM | IC50 [21]: 0.574 µM | Tmax [22]: 0.3 h | AUC (Rattus norvegicus [23]): 18.9 µM·h
